# Screening results (PubChem)
# Hits are enriched below; roughly 4.8% of the tested compounds scored in any of these assays.
# SKKanGAS inh: S. pyogenes SKKanGAS growth inhibitors in kanamycin, primary screen, streptokinase expression inhibitor project, SKKanGAS strain, BacTiter-Glo luminescence; inhibition, % at 7.5 µM; 300,000 compounds, 1.3% hits; AID 1662, 2009; 6 h;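 active means mean replicate score, as percent of positive control median, at least 50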;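 further: strain carries kanamycin resistance gene driven by streptokinase promoter and grows in 40 µg/ml kanamycin; loss of luminescence reflects streptokinase promoter inhibition or plain growth inhibition; 0% = median of DMSO wells and 100% = positive control at its reference dose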
# CSC inhib: cancer stem cell viability inhibitors, primary screen, luminescence | 300,000 compounds, 1.1% hits | AID 2717, 2010 | inhibition, % at 7.5 µM | cancer stem cell-like cells viability; in the data active means inhibition above about 75%; tested in HMLE shEcad cells
# UPR XBP1 act: activators of adaptive XBP1 UPR arm, primary screen, cell-based, CHO-XBP1 luciferase reporter, luminescence, uHTS | IRE1-XBP1 UPR activation; percent of tunicamycin response, DMSO as zero | 330,000 compounds, 0.33% hits | activation, % at 20 µM | AID 463104, 2010;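 active means versus positive control, 20 µM dose yields 30% or more activation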;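 further: 100% = tunicamycin at 10 µg/mL and 0% = DMSO only wells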
#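 Material: CHO-XBP1 cells stably carrying IRE1-XBP1-driven luciferase reporter / Amount: 1000 cells per well / Compound: 20 µM, 1% DMSO / Times: 6 h treatment, 37 °C / Detection: luciferase luminescence / Measure: % activation of reporter signal versus tunicamycin and DMSO controls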
# UPR CHOP act: activators of apoptotic CHOP UPR arm, primary screen, cell-based, CHO-CHOP luciferase reporter, luminescence, uHTS | UPR activation; percent of tunicamycin response over DMSO baseline | activation, % at 10 µM | 330,000 compounds, 0.34% hits;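 active means at 10 µM dose, activation of 40% or more, normalized to positive control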;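 further: 100% = tunicamycin at 10 µg/mL and 0% = DMSO alone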
#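 Material: CHO-CHOP cells, stable luciferase reporter of PERK-eIF2a-CHOP signalling; quantity: 500 reporter cells seeded per well; buffer or medium: F12 medium containing 10% fetal bovine serum; compound: one dose, 10 µM in 0.5% DMSO; incubation: 6 h compound treatment, 37 °C; measured by: Steady-Glo luciferase luminescence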
# Mdm2-MdmX inh: inhibitors of human Mdm2-MdmX association, primary screen, cell-based, luminescence, split luciferase, SaOS-2, uHTS | Protein Mdm4 (Homo sapiens) + E3 ubiquitin-protein ligase Mdm2 (Homo sapiens), … | SaOS-2 split-luciferase Mdm2/MdmX complementation | inhibition, % at 8 µM | 330,000 compounds, 3% hits | AID 485346, 2010;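 active means inhibition of at least 50% at 8 µM in the primary screen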
# Beta apoptosis: inhibitors of cytokine-induced beta cell apoptosis, primary screen, luminescence; 300,000 compounds, 0.8% hits; protection from apoptosis, % (no concentration beside the values); INS-1E cytokine-induced death, ATP luminescence, 48 h; percent of positive-control rescue, neutral wells zero;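 active means Every replicate reaches about 75%, or at least half do and their mean reaches it too, limit read from the data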;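 further: 0% = cytokine-treated negative control wells and 100% = positive control rescue; higher means more ATP so stronger rescue from cytokine killing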
# Mdm2-MdmX conf: Mdm2-MdmX complex disruptors, retested hits, confirmation, luminescence, single concentration. AID 489028, 2010. inhibition, % at 8 µM. shares compounds with Mdm2-MdmX inh. 10,000 compounds, 55% hits. Mdm2-MdmX binding, luminescent assay; in the data active means inhibition above about 40%
# FLuc counter: full-length luciferase signal inhibition, confirmation, counter-screen for Mdm2/MdmX interaction inhibitor project, cell-based, single concentration, SaOS-2. shares compounds with Mdm2-MdmX inh. SaOS-2 full-length luciferase counterscreen, luminescence. inhibition, % at 8 µM. 6,200 compounds, 77% hits;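 active means mean inhibition at 8 µM reaching about 37%, which flags the compound as non-specific, limit read from the data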;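 further: p53-null SaOS-2 cells with luciferase driven by a doxycycline-inducible promoter; compound on cells about two nights before reading with doxycycline added after day one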
# Numbers without * were called inactive; u = inconclusive; x = no result shown.
SMILES,SKKanGAS inh,CSC inhib,UPR XBP1 act,UPR CHOP act,Mdm2-MdmX inh,Beta apoptosis,Mdm2-MdmX conf,FLuc counter
CN(C)c1cccc(C(=O)NNC(=O)C23CC4CC(CC(C4)C2)C3)c1,x,-14,6,5,4,1,x,x
CCOC(=O)c1ccc(NC(=O)COc2ccccc2CNCCc2ccccc2)cc1,-1,-6,1,1,63*,22,16,x
CC1(C)Cc2c(cnn2-c2cccc(F)c2)C(NC(=O)c2ccc(=O)[nH]n2)C1 (stereo unspecified),-2,-5,-2,-2,22,-2,x,x
O=C(Cc1c(F)c(F)c(F)c(F)c1F)Nc1nc(-c2ccccc2)cs1,19,83*,0,-1,57*,5,39,84*
Cc1ccc(Cl)cc1N1CCN(C(=O)c2cc3c(=O)n(C)c4ccccc4c3n2C)CC1,17,18,8,6,98*,-2,86*,67*
FC(F)(F)c1cc(C(F)(F)F)c2ccc(N3CCN(c4ncccn4)CC3)nc2n1,7,1,0,1,58*,1,-8,x
OCCOCCn1c(C(CO)Nc2nc(-c3cccc(Br)c3)cs2)nc2ccccc21 (stereo unspecified),23,10,-4,-1,14,-2,x,x
O=C(NNC(=O)c1cccnc1SCc1cccc([N+](=O)[O-])c1)c1ccccn1,75*,x,1,2,55*,x,79*,21
Cc1nn2c(N3CCN(C)CC3)cc(C(C)(C)C)nc2c1-c1ccccc1,33,25,1,1,58*,0,41*,76*
OCCN1CCN(CCCN2c3ccccc3Sc3ccc(C(F)(F)F)cc32)CC1,8,86*,-7,0,61*,11,27,x
COc1ccc(-c2cc3c(=O)n(CC(=O)NCCCN4CCC(N5CCCCC5)CC4)ncn3n2)cc1,-1,18,-6,2,67*,5,26,x
Cc1ccc2c(c1)S/C(=C\c1cccc[n+]1C)N2CCO,1,-15,-1,-1,5,32,x,x
Cc1cc(NCCCn2ccnc2)n2nc(C)c(-c3ccccc3)c2n1,-6,-4,1,3,-26,11,x,x
O=C(Nc1ccc(Nc2ccccc2)cc1)c1cc([N+](=O)[O-])ccc1Cl,-9,78*,-6,4,54*,16,38,x
Cc1onc(-c2ccccc2)c1C(=O)NC(=S)NNC(=O)c1ccc(O)cc1O,80*,34,0,0,59*,91*,43*,71*
CCCCCCC(=O)Nc1ccc(C(=O)N/N=C/c2cccnc2)cc1,-2,53,0,0,1,-2,x,x
CCCCN(CC)CCNC(=S)Nc1ccc2nc(N3CCN(C)CC3)cc(C)c2c1,-2,71,-6,-1,67*,0,45*,75*
COc1cccc(NC(=O)c2cccc(S(=O)(=O)N3CCN(Cc4ccccc4)CC3)c2)c1,8,x,-2,2,-4,8,x,x
CN(C)CCCN(C(=O)c1cc(Cl)sc1Cl)c1nc2cc3c(cc2s1)OCO3,0,-2,6,3,54*,-9,22,x
CCCCCc1nc2c(c(=O)c3ccccc3n2C)c(=O)n1Cc1ccc(OC)cc1,31,9,9,8,51*,7,18,x
CCCNC(=O)c1nn2c(C(F)(F)F)cc(-c3ccccc3)nc2c1Cl,8,6,-1,-1,7,0,x,x
CCc1nnc(NC(=O)C2CCN(S(=O)(=O)c3ccc(C)cc3)CC2)s1,31,1,-2,0,53*,-7,-2,x
O=C(Nc1cccc(C(=O)O)c1)Nc1ccc2c(c1)OCO2,7,4,-8,-9,54*,-4,63*,50*
CCN1C(=NCc2ccco2)N[C@@H](c2cccc(C(F)(F)F)c2)C(C(=O)OC)=C1C,x,x,3,0,56*,-3,25,x
CC(C)CC(=O)Nc1ccc(C(=O)COC(=O)C2CC(=O)N(Cc3ccccc3)C2)cc1 (stereo unspecified),x,x,0,1,29,x,x,x
SMILES,SKKanGAS inh,CSC inhib,UPR XBP1 act,UPR CHOP act,Mdm2-MdmX inh,Beta apoptosis,Mdm2-MdmX conf,FLuc counter
COc1cc(CC(=O)OCC(=O)N2CCCCC2C)cc(OC)c1OC (stereo unspecified),2,-13,0,2,1,-8,x,x
c1ccc(Nc2nc(N3CCCCC3)nc(N3CCNCC3)n2)cc1,7,-1,4,-1,62*,5,30,x
Cc1cc(C)c(S(=O)(=O)N2CCCCC2CCNC(=O)C(=O)NCc2cccnc2)c(C)c1 (stereo unspecified),-4,2,-4,-1,5,6,x,x
CC(C)(C)c1ccc2c(c1)C(=O)c1ccccc1C2=O,-3,15,0,2,-106,12,x,x
COc1ccccc1NC(=O)c1ccccc1C(=O)Nc1ccccc1OC,-3,4,-7,0,17,-4,x,x
COc1ccc(OCc2cccc(C(=O)Nc3cc(C)on3)c2)cc1,-5,6,-5,-8,50,6,37,x
COc1ccc(-c2cc3nc(CCl)[nH]c(=O)c3s2)cc1,u,43,-12,0,95*,4,30,x
COC(=O)c1ccc(C(=O)NC2CCCc3c2cnn3-c2cc(F)cc(F)c2)nc1 (stereo unspecified),4,-7,0,1,58*,2,50*,57*
O=C1C2C(c3ccccc3)CC=CC2[C@H](c2ccc(C(F)(F)F)cc2)N1Cc1ccccc1 (stereo partly specified),25,u,2,15,79*,21,43*,63*
Cc1cccc(N(C)c2ncnc3onc(-c4ccc(F)cc4)c23)c1C,5,54,-1,1,37,2,x,x
O=C1CN(C(=O)c2cccc(Br)c2)c2ccccc2N1,7,35,-1,1,53*,1,62*,52*
COc1cc(C2C(C#N)=C(N)Oc3cc4c(cc32)OCO4)cc(OC)c1OC (stereo unspecified),1,38,9,1,81*,64,68*,126*
CCN1CCN(C(=O)CCn2c(=O)c3cccn3c3cccnc32)CC1,-6,-7,-3,-2,0,1,x,x
